Assay results from ChEMBL document CHEMBL5303300, “EUbOPEN Chemogenomics Library - Multiplex” (2023).
“And” between values parts separate entries of the source, which are not always exact repeats. Identical values can stand only once.

Tested on: HEK-293T
Test: Multiplex assay against HEK293T
Assay type: toxicity, cell-based
Details: human, number of replicates 2
Outline: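 On a CQ1 microscope at 37°C and 5% CO2, live cells were imaged after compound addition. They had been stained at seeding with Hoechst33342, BioTracker Green Microtubule Cytoskeleton Dye, MitoTracker Red and Annexin V Alexa Fluor 680. CellPathfinder machine-learning gating assigned cells to Hoechst high-intensity objects or normal cells, normal cells to healthy, pyknosed or fragmented nuclei, and pyknosed cells to mitotic or apoptotic. Tubulin, mitochondrial-mass and membrane-permeability phenotypes are per cents of healthy-nucleus cells.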

[1] = 12 h, 1 µM, compound concentration 1 uM
[2] = 12 h, 10 µM, compound concentration 10 uM
[3] = 24 h, 1 µM, compound concentration 1 uM
[4] = 24 h, 10 µM, compound concentration 10 uM
[5] = 48 h, 1 µM, compound concentration 1 uM
[6] = 48 h, 10 µM, compound concentration 10 uM

Cc1onc(-c2ccccc2Cl)c1C(=O)N(C)c1ccc(Cl)cc1
Population Apoptotic (%) [1]: 39% and 47% | Population Fragmented Nuclei (%) [1]: 2% and 5% | Population Healthy Nuclei (%) [1]: 80% and 83% | Population Hoechst High Intensity Objects (%) [1]: 6% | Population Membrane Permeable-Phenotype (%) [1]: 2% and 1% | Population Mitochondria Different-Phenotype (%) [1]: 18% and 15% | Population Mitotic Cells (%) [1]: 60% and 52% | Population Normal (%) [1]: 93% | Population Pyknosed Nuclei (%) [1]: 16% and 11% | Population Tubulin-Different-Phenotype (%) [1]: 47% and 44% | Total Cell Count [1]: 587 and 613 | Population Apoptotic (%) [2]: 50% | Population Fragmented Nuclei (%) [2]: 3% | Population Healthy Nuclei (%) [2]: 81% and 84% | Population Hoechst High Intensity Objects (%) [2]: 5% and 7% | Population Membrane Permeable-Phenotype (%) [2]: 4% and 1% | Population Mitochondria Different-Phenotype (%) [2]: 26% and 20% | Population Mitotic Cells (%) [2]: 50% and 49% | Population Normal (%) [2]: 94% and 92% | Population Pyknosed Nuclei (%) [2]: 15% and 11% | Population Tubulin-Different-Phenotype (%) [2]: 77% and 55% | Total Cell Count [2]: 575 and 625 | Population Apoptotic (%) [3]: 44% and 42% | Population Fragmented Nuclei (%) [3]: 7% | Population Healthy Nuclei (%) [3]: 83% and 86% | Population Hoechst High Intensity Objects (%) [3]: 6% and 8% | Population Membrane Permeable-Phenotype (%) [3]: 2% | Population Mitochondria Different-Phenotype (%) [3]: 4% and 5% | Population Mitotic Cells (%) [3]: 55% and 57% | Population Normal (%) [3]: 93% and 91% | Population Pyknosed Nuclei (%) [3]: 9% and 6% | Population Tubulin-Different-Phenotype (%) [3]: 22% | Total Cell Count [3]: 896 and 976 | Population Apoptotic (%) [4]: 36% and 23% | Population Fragmented Nuclei (%) [4]: 5% and 6% | Population Healthy Nuclei (%) [4]: 84% and 85% | Population Hoechst High Intensity Objects (%) [4]: 5% and 8% | Population Membrane Permeable-Phenotype (%) [4]: 4% | Population Mitochondria Different-Phenotype (%) [4]: 14% and 5% | Population Mitotic Cells (%) [4]: 63% and 76% | Population Normal (%) [4]: 94% and 91% | Population Pyknosed Nuclei (%) [4]: 9% and 7% | Population Tubulin-Different-Phenotype (%) [4]: 51% and 30% | Total Cell Count [4]: 757 and 965 | Population Apoptotic (%) [5]: 12% and 17% | Population Fragmented Nuclei (%) [5]: 11% and 9% | Population Healthy Nuclei (%) [5]: 84% and 87% | Population Hoechst High Intensity Objects (%) [5]: 8% | Population Membrane Permeable-Phenotype (%) [5]: 4% | Population Mitochondria Different-Phenotype (%) [5]: 1% and 0% | Population Mitotic Cells (%) [5]: 87% and 82% | Population Normal (%) [5]: 91% | Population Pyknosed Nuclei (%) [5]: 3% and 2% | Population Tubulin-Different-Phenotype (%) [5]: 8% and 11% | Total Cell Count [5]: 2361 and 2103 | Population Apoptotic (%) [6]: 25% and 17% | Population Fragmented Nuclei (%) [6]: 11% and 14% | Population Healthy Nuclei (%) [6]: 84% and 82% | Population Hoechst High Intensity Objects (%) [6]: 8% | Population Membrane Permeable-Phenotype (%) [6]: 6% | Population Mitochondria Different-Phenotype (%) [6]: 2% and 0% | Population Mitotic Cells (%) [6]: 75% and 82% | Population Normal (%) [6]: 91% | Population Pyknosed Nuclei (%) [6]: 4% and 2% | Population Tubulin-Different-Phenotype (%) [6]: 33% and 16% | Total Cell Count [6]: 1552 and 2354

CS(=O)(=O)c1ccc(NC(=O)c2cccc(COc3ccc(Br)cc3CNCCO)c2)c(Cl)c1.O=CO
Population Healthy Nuclei (%) [1]: 83% | Population Mitotic Cells (%) [1]: 47% and 41% | Population Pyknosed Nuclei (%) [1]: 14% | Total Cell Count [1]: 651 and 549 | Population Healthy Nuclei (%) [2]: 84% and 82% | Population Mitotic Cells (%) [2]: 37% and 33% | Total Cell Count [2]: 462 | Population Healthy Nuclei (%) [3]: 85% and 84% | Population Mitotic Cells (%) [3]: 46% | Population Pyknosed Nuclei (%) [3]: 8% and 10% | Total Cell Count [3]: 981 and 842 | Population Healthy Nuclei (%) [4]: 82% and 80% | Population Mitotic Cells (%) [4]: 33% and 32% | Population Pyknosed Nuclei (%) [4]: 16% | Total Cell Count [4]: 436 and 479 | Population Healthy Nuclei (%) [5]: 84% and 85% | Population Mitotic Cells (%) [5]: 74% and 85% | Population Pyknosed Nuclei (%) [5]: 4% and 3% | Total Cell Count [5]: 1426 and 1953 | Population Healthy Nuclei (%) [6]: 84% and 85% | Population Mitotic Cells (%) [6]: 21% | Population Pyknosed Nuclei (%) [6]: 10% and 9% | Total Cell Count [6]: 560 and 607

Cc1cc(C2CCCNC2)ccc1Nc1ncc(Br)c(NCc2cccc3c2C(C)(C)C(=O)N3)n1 (stereo not given)
Population Apoptotic (%) [1]: 54% | Population Fragmented Nuclei (%) [1]: 4% and 2% | Population Healthy Nuclei (%) [1]: 88% and 83% | Population Hoechst High Intensity Objects (%) [1]: 12% and 15% | Population Membrane Permeable-Phenotype (%) [1]: 2% and 1% | Population Mitochondria Different-Phenotype (%) [1]: 46% and 53% | Population Mitotic Cells (%) [1]: 45% | Population Normal (%) [1]: 87% and 84% | Population Pyknosed Nuclei (%) [1]: 7% and 13% | Population Tubulin-Different-Phenotype (%) [1]: 94% and 92% | Total Cell Count [1]: 482 and 397 | Population Apoptotic (%) [2]: 79% and 80% | Population Fragmented Nuclei (%) [2]: 5% and 6% | Population Healthy Nuclei (%) [2]: 89% | Population Hoechst High Intensity Objects (%) [2]: 13% and 15% | Population Membrane Permeable-Phenotype (%) [2]: 6% and 2% | Population Mitochondria Different-Phenotype (%) [2]: 44% and 59% | Population Mitotic Cells (%) [2]: 20% | Population Normal (%) [2]: 86% and 84% | Population Pyknosed Nuclei (%) [2]: 5% and 4% | Population Tubulin-Different-Phenotype (%) [2]: 95% | Total Cell Count [2]: 520 and 580 | Population Apoptotic (%) [3]: 67% and 55% | Population Fragmented Nuclei (%) [3]: 8% and 5% | Population Healthy Nuclei (%) [3]: 84% and 87% | Population Hoechst High Intensity Objects (%) [3]: 14% and 13% | Population Membrane Permeable-Phenotype (%) [3]: 1% | Population Mitochondria Different-Phenotype (%) [3]: 39% and 34% | Population Mitotic Cells (%) [3]: 32% and 44% | Population Normal (%) [3]: 85% and 86% | Population Pyknosed Nuclei (%) [3]: 7% and 6% | Population Tubulin-Different-Phenotype (%) [3]: 89% and 88% | Total Cell Count [3]: 567 and 602 | Population Apoptotic (%) [4]: 75% and 80% | Population Fragmented Nuclei (%) [4]: 4% and 8% | Population Healthy Nuclei (%) [4]: 89% and 85% | Population Hoechst High Intensity Objects (%) [4]: 17% and 18% | Population Membrane Permeable-Phenotype (%) [4]: 8% and 0% | Population Mitochondria Different-Phenotype (%) [4]: 53% and 64% | Population Mitotic Cells (%) [4]: 25% and 20% | Population Normal (%) [4]: 82% and 81% | Population Pyknosed Nuclei (%) [4]: 5% | Population Tubulin-Different-Phenotype (%) [4]: 97% and 95% | Total Cell Count [4]: 550 and 640 | Population Apoptotic (%) [5]: 26% and 35% | Population Fragmented Nuclei (%) [5]: 12% and 9% | Population Healthy Nuclei (%) [5]: 84% and 87% | Population Hoechst High Intensity Objects (%) [5]: 18% and 20% | Population Membrane Permeable-Phenotype (%) [5]: 2% | Population Mitochondria Different-Phenotype (%) [5]: 13% and 17% | Population Mitotic Cells (%) [5]: 73% and 65% | Population Normal (%) [5]: 81% and 79% | Population Pyknosed Nuclei (%) [5]: 3% and 2% | Population Tubulin-Different-Phenotype (%) [5]: 73% and 85% | Total Cell Count [5]: 832 and 880 | Population Apoptotic (%) [6]: 74% and 87% | Population Fragmented Nuclei (%) [6]: 10% and 12% | Population Healthy Nuclei (%) [6]: 77% and 70% | Population Hoechst High Intensity Objects (%) [6]: 16% and 24% | Population Membrane Permeable-Phenotype (%) [6]: 2% and 3% | Population Mitochondria Different-Phenotype (%) [6]: 65% and 68% | Population Mitotic Cells (%) [6]: 25% and 12% | Population Normal (%) [6]: 83% and 75% | Population Pyknosed Nuclei (%) [6]: 12% and 16% | Population Tubulin-Different-Phenotype (%) [6]: 91% | Total Cell Count [6]: 517 and 572
